Data on 44 compounds can be found in ChEMBL document CHEMBL1138825, “N-phenylphenylglycines as novel corticotropin releasing factor receptor antagonists” (J Med Chem, 2004).

Molecules are shown by their SMILES.

Data set [1] deals with T1, Corticotropin-releasing factor receptor 1 (Homo sapiens, UniProt P34998).
T1 sequence (P34998 whole entry): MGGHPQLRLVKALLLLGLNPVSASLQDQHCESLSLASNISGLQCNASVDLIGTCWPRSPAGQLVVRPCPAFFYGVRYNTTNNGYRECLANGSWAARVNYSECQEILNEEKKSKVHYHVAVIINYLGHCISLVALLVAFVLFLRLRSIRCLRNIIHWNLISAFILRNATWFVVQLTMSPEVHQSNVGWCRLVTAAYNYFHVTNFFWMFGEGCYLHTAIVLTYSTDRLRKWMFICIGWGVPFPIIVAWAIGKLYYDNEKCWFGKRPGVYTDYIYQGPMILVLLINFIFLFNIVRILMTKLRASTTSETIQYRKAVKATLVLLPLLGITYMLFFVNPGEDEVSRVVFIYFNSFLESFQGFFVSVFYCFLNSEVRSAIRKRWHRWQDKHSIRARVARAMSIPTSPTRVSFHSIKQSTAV
The data set is described as follows: Binding affinity towards human corticotropin releasing factor (h-CRF1) receptor. A digest of the protocol:
(§1)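 Ki values were measured in duplicate. If the duplicate Ki values differed by more than 15%, further duplicate runs were done until this criterion was met, and the determinations were averaged. Mean Ki is reported where there was more than one determination. Internal control compounds were run on every plate.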

For data set [2], the target named is T1, Corticotropin-releasing factor receptor 1. Briefly: Binding affinity of compound towards human corticotropin releasing factor (h-CRF1) receptor showed a 2-fold activity in racemic mixture; inactive. A digest of the protocol: as §1
Data set [3] has the same target. Briefly: Binding affinity of compound towards human Corticotropin releasing factor receptor 1.
Data set [4] can be described thus: Compound was evaluated for oral bioavailability. The data set is classed as ADME, organism-based. The following applies: in vivo, read-out: Bioavailabiility. A digest of the protocol:
(§2)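 Cassette dosing in beagle dogs (n = 2 per route), with each compound given alongside seven others. Oral dose was 1 mg/kg, with sampling at 0, 0.5, 1, 2, 4, 6, 8 and 24 h. Plasma drug levels were measured by LC/MS/MS.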

Data set [5] can be described thus: Compound was evaluated for total body clearance. The data set is classed as ADME. The following applies: read-out: Activity (converted).
Data set [6] addresses 5-hydroxytryptamine receptor 1B (Homo sapiens, UniProt P28222). The data set is described as follows: Binding affinity of compound towards serotonin 5-hydroxytryptamine 1B receptor; inactive at 10 uM.
The target of data set [7] is 5-hydroxytryptamine receptor 7 (Homo sapiens, UniProt P34969). The data set is described as follows: Binding affinity of compound towards serotonin 5-hydroxytryptamine 7 receptor; inactive at 10 uM.
The target of data set [8] is 5-hydroxytryptamine receptor 1D (Homo sapiens, UniProt P28221). Briefly: Binding affinity of compound towards serotonin 5-hydroxytryptamine 1D receptor; inactive at 10 uM.
Data set [9] can be described thus: Compound was evaluated for volume of distribution at steady state. The data set is classed as ADME. The conditions noted are these: read-out: Activity.
Data set [10] addresses 5-hydroxytryptamine receptor 6 (Homo sapiens, UniProt P50406). The data set is described as follows: Binding affinity of compound towards serotonin 5-hydroxytryptamine 6 receptor; inactive at 10 uM.
Data set [11] in a line: Compound was evaluated for half-life period. In kind it is ADME. A digest of the protocol: as §2
The target of data set [12] is T2, 5-hydroxytryptamine receptor 1A (Homo sapiens, UniProt P08908).
T2 sequence (P08908 whole entry): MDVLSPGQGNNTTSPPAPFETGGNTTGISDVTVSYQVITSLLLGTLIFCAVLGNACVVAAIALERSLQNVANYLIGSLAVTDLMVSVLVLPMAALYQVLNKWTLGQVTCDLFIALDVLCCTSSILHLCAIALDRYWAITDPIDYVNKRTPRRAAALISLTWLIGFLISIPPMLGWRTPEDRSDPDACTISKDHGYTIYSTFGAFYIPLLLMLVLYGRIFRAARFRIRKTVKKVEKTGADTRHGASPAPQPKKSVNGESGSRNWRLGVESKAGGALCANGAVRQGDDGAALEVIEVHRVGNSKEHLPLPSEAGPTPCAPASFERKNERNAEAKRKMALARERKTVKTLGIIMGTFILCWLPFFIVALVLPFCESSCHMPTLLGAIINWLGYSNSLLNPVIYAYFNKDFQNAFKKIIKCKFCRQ
The data set is described as follows: Binding affinity of compound towards serotonin 5-hydroxytryptamine 1A receptor; inactive at 10 uM.

The target in data set [13] is 5-hydroxytryptamine receptor 2A (Homo sapiens, UniProt P28223). Briefly: Binding affinity of compound towards serotonin 5-hydroxytryptamine 2A receptor; inactive at 10 uM.
In data set [14] the target is T1, Corticotropin-releasing factor receptor 1. Briefly: Binding affinity of compound towards human corticotropin releasing factor (h-CRF1) receptor; inactive. A digest of the protocol: as §1
For data set [15] the target is unchanged. The data set is described as follows: Binding affinity of compound towards human corticotropin releasing factor (h-CRF1) receptor showed a 2-fold activity in racemic mixture. In short, it runs like this: as §1
For data set [16], the target named is T3, Corticotropin-releasing factor receptor 2 (Homo sapiens, UniProt Q13324).
T3 sequence (Q13324 whole entry): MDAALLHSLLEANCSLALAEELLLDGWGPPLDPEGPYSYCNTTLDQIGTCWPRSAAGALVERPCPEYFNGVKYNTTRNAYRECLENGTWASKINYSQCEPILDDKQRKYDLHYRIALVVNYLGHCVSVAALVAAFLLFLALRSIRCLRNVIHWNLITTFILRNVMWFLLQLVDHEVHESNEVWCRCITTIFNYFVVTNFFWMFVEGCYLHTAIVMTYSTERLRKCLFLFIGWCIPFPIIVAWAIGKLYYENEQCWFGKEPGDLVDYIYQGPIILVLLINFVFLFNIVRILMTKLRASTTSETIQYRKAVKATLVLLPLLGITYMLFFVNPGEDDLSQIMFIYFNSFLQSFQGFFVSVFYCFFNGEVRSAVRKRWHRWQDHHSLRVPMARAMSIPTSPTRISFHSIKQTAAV
Briefly: Binding affinity of compound towards human Corticotropin releasing factor receptor 2; inactive at 10 uM.

Sequence of 5-hydroxytryptamine receptor 1D (P28221 whole entry): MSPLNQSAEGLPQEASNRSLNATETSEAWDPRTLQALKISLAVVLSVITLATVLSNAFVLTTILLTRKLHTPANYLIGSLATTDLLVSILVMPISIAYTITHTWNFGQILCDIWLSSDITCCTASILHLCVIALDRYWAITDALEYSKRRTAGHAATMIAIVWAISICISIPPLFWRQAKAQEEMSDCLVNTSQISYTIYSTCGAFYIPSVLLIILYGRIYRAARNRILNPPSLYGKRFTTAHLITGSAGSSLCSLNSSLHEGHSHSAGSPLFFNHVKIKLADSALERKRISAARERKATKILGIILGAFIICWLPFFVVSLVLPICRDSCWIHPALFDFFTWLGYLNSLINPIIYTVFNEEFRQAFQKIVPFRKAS
Sequence of 5-hydroxytryptamine receptor 1B (P28222 whole entry): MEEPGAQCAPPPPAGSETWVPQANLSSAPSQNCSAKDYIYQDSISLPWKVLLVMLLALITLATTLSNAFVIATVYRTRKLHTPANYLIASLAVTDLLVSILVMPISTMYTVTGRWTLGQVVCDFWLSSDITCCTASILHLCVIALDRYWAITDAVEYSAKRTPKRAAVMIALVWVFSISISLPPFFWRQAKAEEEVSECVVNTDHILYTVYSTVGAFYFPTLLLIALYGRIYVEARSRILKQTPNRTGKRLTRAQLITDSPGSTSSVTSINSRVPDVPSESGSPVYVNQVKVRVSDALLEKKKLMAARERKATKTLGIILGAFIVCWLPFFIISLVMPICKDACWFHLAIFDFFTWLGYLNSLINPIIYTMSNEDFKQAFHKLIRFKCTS
Sequence of 5-hydroxytryptamine receptor 6 (P50406 whole entry): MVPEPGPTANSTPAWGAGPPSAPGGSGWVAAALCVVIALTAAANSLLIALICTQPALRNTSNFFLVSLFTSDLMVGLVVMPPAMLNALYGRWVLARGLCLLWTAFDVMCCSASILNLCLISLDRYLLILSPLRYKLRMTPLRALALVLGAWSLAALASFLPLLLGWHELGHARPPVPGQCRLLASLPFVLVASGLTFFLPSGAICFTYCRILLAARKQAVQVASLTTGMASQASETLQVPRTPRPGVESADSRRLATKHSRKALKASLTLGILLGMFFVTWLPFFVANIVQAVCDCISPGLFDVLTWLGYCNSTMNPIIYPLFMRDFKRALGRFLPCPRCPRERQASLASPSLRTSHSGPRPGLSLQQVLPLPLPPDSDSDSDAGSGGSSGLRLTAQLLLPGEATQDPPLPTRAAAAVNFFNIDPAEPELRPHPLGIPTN
Sequence of 5-hydroxytryptamine receptor 2A (P28223 whole entry): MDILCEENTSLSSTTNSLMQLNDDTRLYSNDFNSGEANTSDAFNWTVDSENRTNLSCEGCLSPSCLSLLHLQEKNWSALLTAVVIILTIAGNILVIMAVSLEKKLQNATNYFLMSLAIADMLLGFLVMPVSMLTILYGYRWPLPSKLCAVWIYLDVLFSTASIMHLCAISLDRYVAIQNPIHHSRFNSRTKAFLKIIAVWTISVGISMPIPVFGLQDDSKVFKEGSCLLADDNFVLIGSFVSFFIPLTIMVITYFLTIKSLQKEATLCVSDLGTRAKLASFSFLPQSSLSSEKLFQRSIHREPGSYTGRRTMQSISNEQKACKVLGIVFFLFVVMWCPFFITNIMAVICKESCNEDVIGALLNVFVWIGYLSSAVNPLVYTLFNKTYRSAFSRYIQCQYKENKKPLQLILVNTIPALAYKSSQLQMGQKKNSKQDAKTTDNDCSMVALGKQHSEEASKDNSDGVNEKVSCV
Sequence of 5-hydroxytryptamine receptor 7 (P34969 whole entry): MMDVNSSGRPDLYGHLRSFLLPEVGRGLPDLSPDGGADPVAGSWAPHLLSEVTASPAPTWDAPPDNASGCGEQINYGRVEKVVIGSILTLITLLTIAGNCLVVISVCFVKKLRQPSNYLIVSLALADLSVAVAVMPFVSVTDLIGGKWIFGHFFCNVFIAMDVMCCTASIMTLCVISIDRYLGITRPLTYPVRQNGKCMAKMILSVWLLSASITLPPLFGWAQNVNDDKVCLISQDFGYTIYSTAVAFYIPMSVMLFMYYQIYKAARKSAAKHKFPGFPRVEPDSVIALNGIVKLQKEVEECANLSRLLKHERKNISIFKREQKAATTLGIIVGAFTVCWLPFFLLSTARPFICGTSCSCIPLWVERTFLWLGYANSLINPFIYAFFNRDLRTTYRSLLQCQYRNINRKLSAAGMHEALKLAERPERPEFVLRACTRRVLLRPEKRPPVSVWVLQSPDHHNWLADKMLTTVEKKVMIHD

Regarding `COc1cccc(OC)c1C(Nc1ccc(C)cc1Cl)C(=O)CCc1ccncc1` (stereo not given), the Ki in [1] is over 10000 nM.
In the case of `Cc1ccc(NC(C(=O)CCc2ccccn2)c2ccccc2Br)c(Cl)c1` (stereo not given), in [1], the Ki is over 10000 nM.
In the case of `O=C(CCc1ccncc1)C(Nc1ccccc1Cl)c1ccccc1Br` (stereo not given), in data set [1], the affinity corresponds to a Ki of 7330 nM.
As for `Cc1ccc(NC(C(=O)Cc2ccncc2)c2ccccc2Br)c(Cl)c1` (stereo not given), the Ki in [1] was over 10000 nM.
Still for that read-out and setting: the value for `COc1ccc(C(Nc2ccc(C)cc2Cl)C(=O)CCc2ccncc2)c(OC)c1` (stereo not given) was over 10000 nM.
In the case of `Cc1ccc(NC(C(=O)CCc2ccncc2)c2ccccc2C(C)C)c(Cl)c1` (stereo not given), the affinity in data set [1] corresponds to a Ki of 3300 nM.
On the same count and under the same terms, then `Cc1ccc(NC(C(=O)CCc2ccncc2)c2ccc(Cl)cc2)c(Cl)c1` (stereo not given), with over 10000 nM; and `Cc1ccccc1C(Nc1ccc(Cl)cc1Cl)C(=O)c1cccc(O)c1` (stereo not given), with over 10000 nM; and `Cc1ccccc1C(Nc1ccc(Cl)cc1Cl)C(=O)CCc1ccncc1` (stereo not given), with 370 nM.
On the same count and under the same terms, then `COc1ccc(C(=O)C(Nc2ccc(Cl)cc2Cl)c2ccccc2C)cc1O` (stereo not given), with 387 nM; and `CCc1ccccc1C(Nc1ccc(Cl)cc1Cl)C(=O)CCc1ccncc1` (stereo not given), with 330 nM; and `Cc1ccc(C(Nc2ccc(C)cc2Cl)C(=O)CCc2ccncc2)cc1` (stereo not given), with over 10000 nM.
Still for that read-out and setting: then `COc1ccccc1C(Nc1ccc(C)cc1Cl)C(=O)CCc1ccncc1` (stereo not given), with over 10000 nM; and `Cc1ccc(NC(C(=O)CCc2ccncc2)c2cccc(Cl)c2)c(Cl)c1` (stereo not given), with over 5000 nM.
`Cc1ccccc1C(Nc1ccc(Cl)cc1C(F)(F)F)C(=O)CCc1ccncc1` (stereo not given) returned a Ki in data set [1] of 469 nM.
The same measure, in the same setting: the value for `COc1ccc(C(=O)C(Nc2ccc(Cl)cc2Cl)c2ccccc2C)cc1OC` (stereo not given) was over 10000 nM.
For `Cc1ccc(N[C@H](C(=O)CCc2ccncc2)c2ccccc2Br)c(Cl)c1`, in data set [2], the Ki entry is listed as “Not Active”.
In [1], `Cc1ccc(NC(C(=O)CCc2ccncc2)c2ccccc2)c(Cl)c1` (stereo not given) showed an inhibition constant Ki of over 10000 nM.
`COc1ccc(OC)c(C(Nc2ccc(C)cc2Cl)C(=O)CCc2ccncc2)c1` (stereo not given): the Ki in [1] was over 10000 nM.
On the same count and under the same terms, the value for `Cc1cccc(C)c1C(Nc1ccc(Cl)cc1Cl)C(=O)CCc1ccncc1` (stereo not given) was 338 nM; that for `Cc1ccc(NC(C(=O)CCc2cnc[nH]2)c2ccccc2Br)c(Cl)c1` (stereo not given) was over 10000 nM.
Still for that read-out and setting: then `CN(c1ccccc1Cl)C(C(=O)CCc1ccncc1)c1ccccc1Br` (stereo not given), with over 10000 nM; and `Cc1ccc(NC(C(=O)CCc2ccncc2)c2ccccc2C)c(F)c1` (stereo not given), with 439 nM; and `Cc1ccc(NC(C(=O)CCc2ccncc2)c2ccccc2C)c(C(F)(F)F)c1` (stereo not given), with 641 nM.
For the compound `Cc1ccc(NC(C(=O)CCc2ccncc2)c2ccccc2F)c(Cl)c1` (stereo not given), in [3], the Ki was over 10000 nM.
`Cc1ccc(NC(C(=O)CCc2cccnc2)c2ccccc2Br)c(Cl)c1` (stereo not given) returned a Ki in data set [1] of over 10000 nM.
Still for that read-out and setting: then `Cc1ccc(N[C@@H](C(=O)CCc2ccncc2)c2ccccc2C)c(Cl)c1`, with 244 nM; and `Cc1cc(F)ccc1C(Nc1ccc(Cl)cc1Cl)C(=O)CCc1ccncc1` (stereo not given), with 512 nM.
For the compound `Cc1ccccc1[C@@H](Nc1ccc(Cl)cc1Cl)C(=O)CCc1ccncc1`, the bioavailability in [4] turned out to be 7%. Also, the clearance in data set [5] is 21.7 mL/min/kg. For the same compound, the Ki entry is “Not Active” in [6]; “Not Active” in data set [7]; “Not Active” in [8]; “Not Active” in data set [10]; 154 nM in data set [1]; “Not Active” in [12]. For the same compound, the Ki result in data set [13] is reported as “Not Active”. For the same compound, the Vd in data set [9] stood at 1.8 L/kg. The half-life in data set [11] is 1.7 h.
In data set [1], `Cc1ccc(NC(C(=O)CCc2ccncc2)c2ccccc2C)c(Cl)c1` (stereo not given) gave a Ki of 922 nM.
The same measure, in the same setting: then `COc1cccc(C(Nc2ccc(C)cc2Cl)C(=O)CCc2ccncc2)c1` (stereo not given), with over 10000 nM.
On the same count and under the same terms, then `Cc1ccc(NC(C(=O)CCc2ccc(F)cc2)c2ccccc2Br)c(Cl)c1` (stereo not given), with over 10000 nM; and `Cc1cccc(C(Nc2ccc(C)cc2Cl)C(=O)CCc2ccncc2)c1` (stereo not given), with over 10000 nM.
For the compound `O=C(CCc1ccncc1)C(Nc1ccc(Cl)cc1Cl)c1ccccc1C(F)(F)F` (stereo not given), the affinity in data set [1] corresponds to a Ki of 1000 nM.
On the same count and under the same terms, then `Cc1ccc(NC(C(=O)CCc2ccccc2)c2ccccc2Br)c(Cl)c1` (stereo not given), with over 10000 nM; and `O=C(CCc1ccncc1)C(Nc1ccc(Cl)cc1Cl)c1ccccc1Br` (stereo not given), with 204 nM; and `Cc1ccccc1[C@H](Nc1ccc(Cl)cc1Cl)C(=O)CCc1ccncc1`, with 3180 nM.
Consider `Cc1ccc(N[C@H](C(=O)CCc2ccncc2)c2ccccc2C)c(Cl)c1`, for which the Ki entry in data set [14] is given as “Not Active”.
In data set [1], `CC(=O)Nc1cccc(C(=O)C(Nc2ccc(Cl)cc2Cl)c2ccccc2Br)c1` (stereo not given) yielded a Ki of 514 nM.
Consider `Cc1ccc(N[C@@H](C(=O)CCc2ccncc2)c2ccccc2Br)c(Cl)c1`, for which the Ki in data set [15] was determined as 546 nM.
The compound `COc1ccc(C(=O)C(Nc2ccc(C)cc2Cl)c2ccccc2Br)cc1O` (stereo not given) displayed an inhibition constant (Ki) in data set [1] of 1070 nM.
As for `Cc1ccc(NC(C(=O)CCc2ccncc2)c2ccccc2Br)c(Cl)c1` (stereo not given), the Ki is 1040 nM in data set [3] and “Not Active” in [16].
On to `C=Cc1ccccc1C(Nc1ccc(C)cc1Cl)C(=O)CCc1ccncc1` (stereo in doubt; 4), for which the Ki in data set [1] turned out to be 752 nM.
On the same count and under the same terms, then `C=Cc1ccccc1C(Nc1ccc(C)cc1Cl)C(=O)CCc1ccncc1` (stereo in doubt; 32), with 752 nM.
